PubChem BioAssay
Calls of active or inactive are those of the source.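 The calls were made as follows, unless noted: active = viability loss from added drug above about 55%, and viability with drug at most 40%, in both replicates (limit read from the data, passing the limit was not always enough); inconclusive = both conditions met in only one replicate; inactive = neither replicate meets both conditions.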

Columns and labels:
[1] = reduced viability of SK-BR-3 breast cancer cells – cell-based, 24 h, human, pilot screen (AID 572;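 active = viability at or below 10% of carrier control in both of two separate runs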;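 also: compound exposure lasted between 18 and 24 h rather than exactly 24 h; 100% = carrier-treated control wells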); details: SK-BR-3 viability, CellTiter-Glo luminescence, at 10 µM, stronger effect = lower value
[2] = HUVEC growth inhibition – cell-based, human, primary screen (AID 575;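 active = viability at or below 30% in both replicate assays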;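 also: 100% = median of untreated cell wells with 0.1% DMSO on each plate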); details: HUVEC proliferation, CellTiter-Glo luminescence, 72 h; at 10 µM; stronger effect = lower value
Procedure, shortened: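 System – primary HUVEC, no more than 12 passages · Medium – Low-serum (2% FBS) EBM, supplemented · Times – 72 h exposure, 37 °C, 5% CO2, 30 min RT equilibration · Measured by – luminescent ATP assay · Read-out – % viability relative to median vehicle-well signal on each plate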

[3] = H69AR cell proliferation blockers – human, duplicate replicates, primary screen (AID 580;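 active = viability at or under a set limit in both replicates, limit being median viability minus 3 SD, cut at about 48% in these data, passing the limit was not always enough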;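 also: 100% = mean luminescence of untreated wells and 0% = no signal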); details: H69AR lung tumor cells viability, ATP luminescence, 72 h; at 10 µM; stronger effect = lower value
[4] = MRP1 drug-resistance reversers in H69AR cells – cell-based, doxorubicin co-treatment, pilot screen (AID 601); details: CellTiter-Glo, 72 h, at 10 µM; for differential viability (reversal): stronger effect = higher value
[5] = yeast transport mutant growth inhibition pilot in 384-well plates, post-Golgi transport modulator project (AID 636; in the data active = inhibition above about 31%); details: absorbance 615 nm, about 18 h, stronger effect = higher value
[6] = growth suppression of yeast trafficking mutant, preliminary HTS, modulators of trafficking downstream of Golgi apparatus project, 1536-format plate, OD 615 nm (AID 637; in the data active = inhibition above about 30%); details: yeast transport mutant growth, absorbance 615 nm, 18 h; stronger effect = higher value
[7] = H69AR cells + 2 uM doxorubicin, measured here: viability with 2 uM doxorubicin, stronger effect = lower value
[8] = H69AR cells, compound alone cytotoxicity

| SMILES | viability [1] | viability [2] | viability [3] | differential viability (reversal) ([4]; H69AR cells + 2 uM doxorubicin) | viability [4, 7] [%] | viability [4, 8] [%] | inhibition [5] | inhibition [6] |
| --- | --- | --- | --- | --- | --- | --- | --- | --- |
| Cn1c(-c2ccc(F)cc2)cnc1SCC(=O)Nc1ccccc1N1CCOCC1 | 94% (inactive) | 103% (inactive) | 102% (inactive) | 12.9% (inactive) | 88.8 | 102 | -7.57% (inactive) | -4.55% (inactive) |
| CCn1cc(C(=O)O)c(=O)c2cc(F)c(N3CCNCC3)nc21 | 106% (inactive) | 84% (inactive) | 105% (inactive) | 3.24% (inactive) | 102 | 105 | 2.34% (inactive) | -2.33% (inactive) |
| Cc1cc(NC(=O)c2cnn3c(C(F)F)cc(C4CC4)nc23)no1 | 131% (inactive) | 79.6% (inactive) | 82.4% (inactive) | -12.8% (inactive) | 95.1 | 82.4 | -1.43% (inactive) | 3.11% (inactive) |
| N#CC1=C(N)N2C(=C(C#N)C13CCCCC3)SC1CCCCC12O (configuration not stated) | 72% (inactive) | 88.2% (inactive) | 76.1% (inactive) | 6.71% (inactive) | 69.4 | 76.1 | -3.01% (inactive) | 8.91% (inactive) |
| COc1ccc2nc(S(=O)Cc3ncc(C)c(OC)c3C)[nH]c2c1 (configuration not stated) | 88% (inactive) | 71.1% (inactive) | 80.8% (inactive) | -13.3% (inactive) | 94.1 | 80.8 | -1.69% (inactive) | -2.5% (inactive) |
| Cc1ccc2nc(-c3ccc(S(=O)(=O)N4CCOCC4)cc3)cn2c1 | 138% (inactive) | 108% (inactive) | 105% (inactive) | 6.21% (inactive) | 98.5 | 105 | -1.17% (inactive) | -1.48% (inactive) |
| Cc1c(NC(=O)Cn2nc(C(=O)O)c3ccccc3c2=O)c(=O)n(-c2ccccc2)n1C | 116% (inactive) | 102% (inactive) | 101% (inactive) | 0.425% (inactive) | 100 | 101 | 2.88% (inactive) | -6.45% (inactive) |
| O=C(CSc1nnc(Cc2ccccc2)n1-c1cccc(Cl)c1)N1CCOCC1 | 106% (inactive) | 94.2% (inactive) | 85.6% (inactive) | 4.24% (inactive) | 81.3 | 85.6 | -4.8% (inactive) | -7.64% (inactive) |
| Cc1ccc2c(c1)nnn2C1CCN(C(=O)NC23CC4CC(CC(C4)C2)C3)CC1 | 72% (inactive) | 102% (inactive) | 92.1% (inactive) | 8.39% (inactive) | 83.7 | 92.1 | -8.08% (inactive) | 0.16% (inactive) |
| O=C(CSc1nc2ccccc2o1)NC(=O)NCc1ccco1 | 92% (inactive) | 96.3% (inactive) | 89.3% (inactive) | 3.28% (inactive) | 86.1 | 89.3 | -3.51% (inactive) | -1.27% (inactive) |
| CCC(=O)N(Cc1ccco1)c1nc(-c2cc(OC)ccc2OC)cs1 | 105% (inactive) | 42.8% (inactive) | 69.3% (inactive) | -0.87% (inactive) | 70.2 | 69.3 | -2% (inactive) | -2.91% (inactive) |
| CCOc1ccc(NC(=O)CSc2nc3cccnc3n2CC)cc1 | 103% (inactive) | 114% (inactive) | 81.4% (inactive) | -0.765% (inactive) | 82.2 | 81.4 | -3.77% (inactive) | 4.1% (inactive) |
| Cc1cc(Oc2ccc(Cl)cc2)nc(-c2ccccc2O)n1 | 98% (inactive) | 84.7% (inactive) | 93.9% (inactive) | 3.2% (inactive) | 90.7 | 93.9 | 2.73% (inactive) | -7.38% (inactive) |
| C1=C(CCNc2ncnc3c2cnn3-c2ccccc2)CCCC1 | 98% (inactive) | 116% (inactive) | 88.7% (inactive) | 6.36% (inactive) | 82.3 | 88.7 | -4.13% (inactive) | 0.91% (inactive) |
| OCCNC1=NCCN1 | 54% (inactive) | 99.5% (inactive) | 96.8% (inactive) | 6.17% (inactive) | 90.7 | 96.8 | -7.4% (inactive) | -0.55% (inactive) |
| CCn1c(SCC(=O)N2CCN(c3ccc(Cl)cc3)CC2)nc2ccccc2c1=O | 96% (inactive) | 77.2% (inactive) | 78.6% (inactive) | -12.9% (inactive) | 91.5 | 78.6 | 5.89% (inactive) | 25.5% (inactive) |
| CC(=O)C1=C(O)C(=O)N(C2CCCCC2)C1c1ccccc1 (configuration not stated) | 107% (inactive) | 98.6% (inactive) | 97.3% (inactive) | 10.9% (inactive) | 86.4 | 97.3 | -8.08% (inactive) | 5.32% (inactive) |
| O=C(NCCC1=CCCCC1)C1CCN(S(=O)(=O)c2cnc[nH]2)CC1 | 83% (inactive) | 111% (inactive) | 104% (inactive) | 15.5% (inactive) | 88.1 | 104 | -5.6% (inactive) | -1.27% (inactive) |
| Cc1ccc2nc(-c3ccc4c(c3)OCCO4)cc(C(=O)O)c2c1 | 89% (inactive) | 104% (inactive) | 101% (inactive) | 5.86% (inactive) | 95 | 101 | -4.73% (inactive) | -6% (inactive) |
| O=C(c1csc2ccccc12)N1CCCCCC1 | 109% (inactive) | 83.7% (inactive) | 104% (inactive) | 9.99% (inactive) | 93.9 | 104 | -1.51% (inactive) | -3.87% (inactive) |
| COc1ccc(CN(C(=O)CN2C(=O)COc3ccccc32)C2CCCC2)c(OC)c1 | 110% (inactive) | 87.4% (inactive) | 92.5% (inactive) | 4.62% (inactive) | 87.9 | 92.5 | -4.52% (inactive) | -0.18% (inactive) |
| CCC1CCCCN1S(=O)(=O)c1ccc(C(=O)Nc2nnc(-c3ccccc3Cl)o2)cc1 (configuration not stated) | 74% (inactive) | 13.5% (active) | 20.1% (active) | -21.7% (inactive) | 41.8 | 20.1 | -0.13% (inactive) | 11.6% (inactive) |
| COc1ccccc1-n1cnc2cc(NS(=O)(=O)c3ccccc3)ccc21 | 62% (inactive) | 101% (inactive) | 87.1% (inactive) | -0.69% (inactive) | 87.8 | 87.1 | -3.15% (inactive) | -6.55% (inactive) |
| Cc1noc(NS(=O)(=O)c2ccc(N)cc2)c1C | 97% (inactive) | 91% (inactive) | 105% (inactive) | 15.7% (inactive) | 89.1 | 105 | 2.34% (inactive) | -1.5% (inactive) |
